The experiment concerns the target T1, His6-Te2FT (Thermosynechococcus vestitus, UniProt Q8DK72).
T1 sequence (Q8DK72 1-293): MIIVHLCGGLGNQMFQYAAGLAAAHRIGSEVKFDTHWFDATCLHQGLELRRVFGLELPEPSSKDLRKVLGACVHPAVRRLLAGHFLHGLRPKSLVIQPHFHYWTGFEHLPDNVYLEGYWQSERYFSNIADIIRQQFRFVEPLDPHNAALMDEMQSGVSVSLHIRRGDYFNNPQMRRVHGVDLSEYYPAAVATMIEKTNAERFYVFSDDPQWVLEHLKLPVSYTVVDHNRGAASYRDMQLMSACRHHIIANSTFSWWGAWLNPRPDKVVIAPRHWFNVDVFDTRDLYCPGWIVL
As to the kind of experiment: HPLC-based fucosyltransferase kinetics. The note with it: α1–2-fucosyltransferase activity; acceptor; donor GDP-fucose. Format: biochemical. The method in brief:
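Enzyme is N-His6-tagged Te2FT from the pET15b vector, expressed in E. coli at 16 °C for 20 h with shaking at 120 rpm. It was purified on a Ni2+ column and quantified by bicinchoninic acid assay. Apparent kinetic parameters (kcat, KM, kcat/KM) were determined for α1–2-fucosyltransferase activity. The acceptor was Galβ1–3GlcNAcβ2AA and the donor was GDP-fucose.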

As a reminder, the Km is the concentration of substrate that gives half-maximal velocity.

As to Galβ1–3GlcNAcβ2AA, the Km turned out to be 790 ± 110 µM.
